This is an account of results in ChEMBL document CHEMBL1955801, “Synthesis, biological evaluation and molecular investigation of fluorinated peroxisome proliferator-activated receptors α/γ dual agonists” (Bioorg Med Chem, 2012).

Molecules are shown by their SMILES. pEC50: −log10 of the molar value. Active and inactive are the calls of the source. The calls are words filed in the database; no cut-off is given here.

Experiment [1] concerns the target T1, Peroxisome proliferator-activated receptor gamma (Homo sapiens, UniProt P37231).
T1 sequence (P37231 whole entry): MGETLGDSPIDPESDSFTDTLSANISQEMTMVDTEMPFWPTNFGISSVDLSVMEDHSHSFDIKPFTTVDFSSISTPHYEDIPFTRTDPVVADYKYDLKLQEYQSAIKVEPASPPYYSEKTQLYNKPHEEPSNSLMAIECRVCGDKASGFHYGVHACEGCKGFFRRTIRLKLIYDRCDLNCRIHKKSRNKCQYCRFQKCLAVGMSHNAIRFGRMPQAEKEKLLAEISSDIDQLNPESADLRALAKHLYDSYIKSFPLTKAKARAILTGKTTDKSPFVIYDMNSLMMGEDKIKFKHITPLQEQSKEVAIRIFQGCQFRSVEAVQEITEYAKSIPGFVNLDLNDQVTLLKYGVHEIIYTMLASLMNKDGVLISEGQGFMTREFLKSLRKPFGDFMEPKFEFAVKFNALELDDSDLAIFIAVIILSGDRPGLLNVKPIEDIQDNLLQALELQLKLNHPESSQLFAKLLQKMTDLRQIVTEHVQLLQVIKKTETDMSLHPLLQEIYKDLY
Kind of experiment: Agonist activity at GAL4-tagged human PPARgamma ligand binding domain expressed in HepG2 cells assessed as transactivation after 20 hrs by beta-galactosidase reporter gene assay. Format: cell-based.

Experiment [2] addresses T2, Peroxisome proliferator-activated receptor alpha (Homo sapiens, UniProt Q07869).
T2 sequence (Q07869 whole entry): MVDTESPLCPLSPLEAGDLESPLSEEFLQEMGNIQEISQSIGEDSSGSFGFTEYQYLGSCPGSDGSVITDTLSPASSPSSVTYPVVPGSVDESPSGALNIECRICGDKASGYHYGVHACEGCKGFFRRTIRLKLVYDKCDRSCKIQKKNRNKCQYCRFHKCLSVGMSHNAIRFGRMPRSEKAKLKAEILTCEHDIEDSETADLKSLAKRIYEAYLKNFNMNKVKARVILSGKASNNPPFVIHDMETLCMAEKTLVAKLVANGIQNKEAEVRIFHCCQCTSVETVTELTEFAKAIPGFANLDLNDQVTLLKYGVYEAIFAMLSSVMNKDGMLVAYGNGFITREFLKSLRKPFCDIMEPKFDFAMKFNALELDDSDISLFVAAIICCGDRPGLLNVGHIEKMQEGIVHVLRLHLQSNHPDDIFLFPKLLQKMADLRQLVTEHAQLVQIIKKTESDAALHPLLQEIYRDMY
As to the kind of experiment: Agonist activity at GAL4-tagged human PPARalpha ligand binding domain expressed in HepG2 cells assessed as transactivation after 20 hrs by beta-galactosidase reporter gene assay. Format: cell-based. In a few lines:
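HepG2 cells were grown in MEM with 10% heat-inactivated FBS and penicillin/streptomycin at 37 °C in 5% CO2. They were seeded at 10^5 cells/well in triplicate and calcium-phosphate transfected 24 h later with GAL4-PPARα LBD (30 ng), pGAL5TKpGL3 luciferase reporter (100 ng) and pCMVβgal (250 ng). Ligands were applied for 20 h. Luciferase was read with β-galactosidase measured alongside. Experiments were repeated at least twice.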
On the technique in general: A reporter such as luciferase makes a cellular process visible.

The target in experiment [3] is T3, Peroxisome proliferator-activated receptor alpha (Homo sapiens) (UniProt Q07869).
T3 sequence (whole entry): T2 sequence (Q07869 whole entry)
Kind of experiment: Agonist activity at GAL4-tagged human PPARalpha ligand binding domain expressed in HepG2 cells assessed as transactivation after 20 hrs by beta-galactosidase reporter gene assay relative to Wy-14643. It is filed as cell-based. In short, it runs like this:
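HepG2 cells were grown in MEM with 10% heat-inactivated FBS and penicillin/streptomycin at 37 °C in 5% CO2. They were seeded at 10^5 cells/well in triplicate and calcium-phosphate transfected 24 h later with GAL4-PPARα LBD (30 ng), pGAL5TKpGL3 luciferase reporter (100 ng) and pCMVβgal (250 ng). Ligands were applied for 20 h. Luciferase was read with β-galactosidase measured alongside. Wy-14,643 was the reference. Experiments were repeated at least twice.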

Experiment [4] addresses T4, Peroxisome proliferator-activated receptor gamma (Homo sapiens) (UniProt P37231).
T4 sequence (whole entry): T1 sequence (P37231 whole entry)
As to the kind of experiment: Agonist activity at GAL4-tagged human PPARgamma ligand binding domain expressed in HepG2 cells assessed as transactivation after 20 hrs by beta-galactosidase reporter gene assay relative to pioglitazone. Format: cell-based. In a few lines:
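HepG2 cells were cultured in MEM with 10% heat-inactivated FBS at 37 °C in 5% CO2 and seeded at 10^5 cells/well in triplicate. After 24 h they were calcium-phosphate transfected with GAL4-PPARγ LBD (30 ng), pGAL5TKpGL3 luciferase reporter (100 ng) and pCMVβgal (250 ng). Cells were treated with ligands for 20 h. Luciferase and β-galactosidase activities were measured in extracts. Pioglitazone was the reference. Experiments were run at least twice.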

The target in experiment [5] is T2, Peroxisome proliferator-activated receptor alpha. As to the kind of experiment: Agonist activity at GAL4-tagged human PPARalpha ligand binding domain expressed in HepG2 cells assessed as transactivation at 5 to 10 uM after 20 hrs by beta-galactosidase reporter gene assay. It is filed as cell-based.
Experiment [6] concerns the target T3, Peroxisome proliferator-activated receptor alpha (Homo sapiens). Particulars: HepG2, 5 to 10 uM.
Experiment [7] deals with T4, Peroxisome proliferator-activated receptor gamma (Homo sapiens). As to conditions: HepG2, 5 to 10 uM.
For experiment [8], the target named is T1, Peroxisome proliferator-activated receptor gamma. Kind of experiment: Agonist activity at GAL4-tagged human PPARgamma ligand binding domain expressed in HepG2 cells assessed as transactivation at 5 to 10 uM after 20 hrs by beta-galactosidase reporter gene assay. It is filed as cell-based.

What is called pEC50 is −log10 of the EC50, conventionally taken in molar units. As to `O=C(O)[C@H](Cc1ccccc1)Oc1ccc(Cl)cc1F`, the negative-log EC50 (pEC50) in experiment [1] is 5.60; in experiment [2], 5.66. Moreover, the values for the Emax in experiment [3] and in experiment [4] were 101% and 84%, respectively.
The like results for `O=C(O)C(Cc1ccccc1)Oc1cccc(F)c1` (racemic) were, in that order, 4.39, 4.68, 57% and 33%.
Consider `O=C(O)C(Oc1ccc(Cl)cc1F)c1ccccc1` (stereo not given), for which the negative-log EC50 (pEC50) is 4.49 in experiment [1] and 4.72 in experiment [2]. For the same molecule, the Emax in experiment [3] is 88%; in experiment [4], 11%.
As for `O=C(O)C(Cc1ccc(F)cc1)Oc1ccc(Cl)cc1` (racemic), the pEC50 in experiment [1] is 5.28; in experiment [2], 5.27. In addition, the figures for the Emax in experiment [3] and in experiment [4] were 66% and 57%, respectively.
Take `O=C(O)[C@H](Cc1ccccc1)Oc1cccc(C(F)(F)F)c1`: the negative logarithm of the EC50 (pEC50) in experiment [1] was 4.80; in experiment [2], 5.01. Further, the Emax in experiment [3] was found to be 71%; in experiment [4] it was 44%.
Turning to `O=C(O)C(Cc1ccc(Cl)cc1)Oc1ccc(Cl)cc1F` (racemic), the pEC50 was 6.05 in experiment [1] and 5.85 in experiment [2]. In addition, the Emax stood at 76% in experiment [3] and 69% in experiment [4].
For `O=C(O)C(Cc1cccc(F)c1)Oc1ccccc1C(F)(F)F` (racemic), the EC50 result in experiment [5] is “Not Active”. Besides, in experiment [1], the negative logarithm of the EC50 (pEC50) was 4.94. For the same molecule, the Emax in experiment [4] amounted to 20%.
For `O=C(O)C(Cc1ccccc1)Oc1ccc(Cl)c(F)c1` (stereo not given), the pEC50 was 4.85 in experiment [1] and 5.19 in experiment [2]. Further, the Emax in experiment [3] is 51%; in experiment [4], 40%.
`O=C(O)[C@H](Cc1ccccc1)Oc1ccc(F)cc1`: the pEC50 in experiment [1] is 4.45; in experiment [2] it was 4.61. Further, the Emax was 55% in experiment [3] and 58% in experiment [4].
In the case of `O=C(O)C(Oc1cccc(C(F)(F)F)c1)c1ccc(Cl)cc1` (stereo not given), in experiment [6], the Emax result was “inactive”. The EC50 entry in experiment [5] is on record as “Not Active”. Moreover, the negative-log EC50 (pEC50) in experiment [1] is 5.00. Also, the Emax in experiment [4] stood at 13%.
For the molecule `O=C(O)[C@H](Cc1ccccc1)Oc1ccc(Cl)cc1`, the negative-log EC50 (pEC50) was 5.02 in experiment [1] and 5.31 in experiment [2]. For the same molecule, the Emax in experiment [3] came out at 90%; in experiment [4] it was 77%.
Turning to `O=C(O)C(Cc1ccccc1F)Oc1ccc(Cl)cc1` (racemic), the values for the negative-log EC50 (pEC50) in experiment [1] and in experiment [2] were 5.31 and 5.18, respectively. For the same molecule, the Emax in experiment [3] was 66%; in experiment [4], 59%.
Regarding `CCc1ccc(CCOc2ccc(CC3SC(=O)NC3=O)cc2)nc1` (stereo not given) [PIOGLITAZONE], in experiment [6], the Emax result was “inactive”. For the same molecule, in experiment [5], the EC50 entry was “Not Active”.
`O=C(O)C(Cc1ccccc1)Oc1ccccc1C(F)(F)F` (racemic): the EC50 entry in experiment [5] was “Not Active”. Moreover, in experiment [1], the negative-log EC50 (pEC50) is 4.52. In addition, the Emax in experiment [4] stood at 13%.
In the case of `Cc1cccc(Nc2cc(Cl)nc(SCC(=O)O)n2)c1C` [PIRINIXIC ACID], the Emax entry in experiment [7] is “inactive”. In addition, in experiment [8], the EC50 entry is on record as “Not Active”.
With `O=C(O)C(Oc1ccc(Cl)cc1F)c1ccc(Cl)cc1` (stereo not given), the pEC50 in experiment [1] was 4.79; in experiment [2], 4.99. Besides, the values for the Emax in experiment [3] and in experiment [4] were 38% and 24%, respectively.
`O=C(O)C(Cc1cccc(F)c1)Oc1ccc(Cl)cc1F` (racemic): the pEC50 in experiment [1] was 5.62; in experiment [2], 5.35. The figures for the Emax in experiment [3] and in experiment [4] were 101% and 83%, respectively.
As to `O=C(O)C(Cc1ccccc1)Oc1ccc(Cl)c(C(F)(F)F)c1` (stereo not given), the figures for the pEC50 in experiment [1] and in experiment [2] were 5.24 and 5.60, respectively. The figures for the Emax in experiment [3] and in experiment [4] were 59% and 21%, respectively.
Consider `O=C(O)C(Cc1cccc(F)c1)Oc1ccc(Cl)cc1` (racemic), for which the pEC50 in experiment [1] was 5.46; in experiment [2], 5.29. The Emax in experiment [3] is 65%; in experiment [4], 52%.
In the case of `O=C(O)[C@H](Cc1ccccc1)Oc1ccc(C(F)(F)F)cc1`, the figures for the Emax in experiment [3] and in experiment [4] were 81% and 59%, respectively.
In the case of `O=C(O)[C@H](Cc1ccc(Cl)cc1)Oc1ccc(Cl)cc1F`, the pEC50 in experiment [1] is 6.30; in experiment [2], 6.00. The figures for the Emax in experiment [3] and in experiment [4] were 76% and 70%, respectively.
As for `O=C(O)C(Cc1ccccc1)Oc1ccccc1F` (racemic), the results for the negative logarithm of the EC50 (pEC50) in experiment [1] and in experiment [2] were 4.72 and 4.65, respectively. The Emax amounted to 36% in experiment [3] and 26% in experiment [4].
